Data set [1] deals with T1, C-X-C chemokine receptor type 4 (Homo sapiens, UniProt P61073). Briefly: Displacement of 12G5-CXCL12 from CXCR4 in human HPBALL cells after 3 hrs by FACS analysis. It is filed as cell-based. (A flow cytometer gives signals particle by particle.)
Data set [2] addresses T1, C-X-C chemokine receptor type 4. The data set is described as follows: Antagonist activity at CXCR4 in human CD4+ T cells assessed as inhibition of CXCL12-mediated cytosolic calcium level preincubated with compounds followed by CXCL12 stimulation by calcium 4 dye-based FLIPR assay. In kind it is functional, cell-based.
Data set [3] in a line: Efflux ratio of apparent permeability across basolateral to apical over apical to basolateral side in human Caco2 cells at 2 uM by LC-MS/MS method. In kind it is ADME, cell-based. Conditions: Caco-2. For orientation: Caco-2 monolayers are a common model of the intestinal barrier.
The target of data set [4] is Voltage-gated inwardly rectifying potassium channel KCNH2 (Homo sapiens, UniProt Q12809). Briefly: Inhibition of human ERG expressed in CHO cells after 4 mins at -80 mV holding potential by Qpatch assay. In kind it is cell-based. (The patch-clamp technique gives a direct electrical read-out from membranes.)
Sequence of Voltage-gated inwardly rectifying potassium channel KCNH2 (Q12809 whole entry): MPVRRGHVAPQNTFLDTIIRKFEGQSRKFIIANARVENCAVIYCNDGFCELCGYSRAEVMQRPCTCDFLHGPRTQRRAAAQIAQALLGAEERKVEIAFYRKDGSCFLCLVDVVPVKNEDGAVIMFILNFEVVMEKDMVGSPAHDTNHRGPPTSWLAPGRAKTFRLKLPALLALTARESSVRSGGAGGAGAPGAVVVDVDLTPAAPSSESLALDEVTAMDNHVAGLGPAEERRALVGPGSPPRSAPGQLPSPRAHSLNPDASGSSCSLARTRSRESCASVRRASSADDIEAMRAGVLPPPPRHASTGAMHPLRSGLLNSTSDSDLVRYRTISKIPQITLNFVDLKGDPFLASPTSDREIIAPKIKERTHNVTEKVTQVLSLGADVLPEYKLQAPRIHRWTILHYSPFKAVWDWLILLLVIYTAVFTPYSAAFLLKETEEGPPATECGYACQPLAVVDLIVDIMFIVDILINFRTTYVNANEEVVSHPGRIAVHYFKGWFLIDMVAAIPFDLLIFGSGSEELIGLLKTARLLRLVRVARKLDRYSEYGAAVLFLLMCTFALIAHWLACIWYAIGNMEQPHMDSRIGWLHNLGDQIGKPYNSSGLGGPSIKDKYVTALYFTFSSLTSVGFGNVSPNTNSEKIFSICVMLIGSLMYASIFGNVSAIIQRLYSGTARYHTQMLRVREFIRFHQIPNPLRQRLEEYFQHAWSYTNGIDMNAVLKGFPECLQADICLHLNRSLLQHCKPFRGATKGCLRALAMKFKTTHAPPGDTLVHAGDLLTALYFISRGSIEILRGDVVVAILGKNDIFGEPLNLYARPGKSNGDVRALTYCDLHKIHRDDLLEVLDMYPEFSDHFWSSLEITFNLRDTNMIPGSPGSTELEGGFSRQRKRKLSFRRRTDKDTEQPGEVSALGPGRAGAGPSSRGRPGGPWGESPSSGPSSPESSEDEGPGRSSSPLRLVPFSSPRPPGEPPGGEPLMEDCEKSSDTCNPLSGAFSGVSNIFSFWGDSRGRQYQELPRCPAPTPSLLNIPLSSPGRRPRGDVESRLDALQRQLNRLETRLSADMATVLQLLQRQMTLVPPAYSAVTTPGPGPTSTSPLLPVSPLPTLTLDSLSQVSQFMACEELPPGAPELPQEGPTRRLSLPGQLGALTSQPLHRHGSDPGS
Data set [5] is described as follows: Half life in mouse liver microsomes at 1 uM preincubated for 10 mins followed by NADPH addition measured after 30 to 60 mins by LC-MS/MS method. It is filed as ADME, microsome.
Data set [6] in a line: Half life in human liver microsomes at 1 uM preincubated for 10 mins followed by NADPH addition measured after 30 to 60 mins by LC-MS/MS method. In kind it is ADME, microsome.
Data set [7] is described as follows: Intrinsic clearance in human liver microsomes at 1 uM preincubated for 10 mins followed by NADPH addition measured after 30 to 60 mins by LC-MS/MS method. In kind it is ADME, microsome. The following applies: read-out: CLH.
Data set [8] can be described thus: Intrinsic clearance in mouse liver microsomes at 1 uM preincubated for 10 mins followed by NADPH addition measured after 30 to 60 mins by LC-MS/MS method. In kind it is ADME, microsome. The following applies: read-out: CLH.
A short description of data set [9]: Apparent permeability across apical to basolateral side in human Caco2 cells at 2 uM by LC-MS/MS method. It is filed as ADME, cell-based. Conditions: Caco-2.
Data set [10] concerns the target T1, C-X-C chemokine receptor type 4. The data set is described as follows: Antagonist activity at CXCR4-mediated chemotaxis in human MDA-MB-231 cells assessed as inhibition of CXCL12-induced cell invasion at 100 nM after 24 hrs by crystal violet staining-based microscopic matrigel assay. It is filed as functional. An outline of the steps: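 MDA-MB-231 cells (1 × 10⁵ cells/well) plus compound (100 nM) in upper chamber of 8-µm-pore Boyden inserts coated with 50mg/L Matrigel; CXCL12 in serum-free medium in lower chamber as chemoattractant. After 24 h, non-invaded cells wiped off; invaded cells fixed in cold methanol, crystal violet stained, counted in 10 random fields (100×). Three independent experiments; t-test vs control.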

For data set [11], the system named is MCF7. The data set is described as follows: Antiproliferative activity against human MCF7 cells at 400 nM after 24 to 48 hrs by MTT assay. It is filed as functional, cell-based. In a few lines: (§1)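 Cells seeded at 5 × 10³ cells/well, treated with compound, incubated at 37 °C, 5% CO₂ (48 h in methods; 24 h in figure legend), then 4 h with MTT reagent; formazan dissolved in DMSO, absorbance at 570 nm. Mean±SD of three independent experiments.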

For data set [12], the target named is T1, C-X-C chemokine receptor type 4. Briefly: Potency index, ratio of AMD3100 IC50 to compound IC50 for CXCR4 in human CD4+ T cells. In kind it is cell-based.
For data set [13], the target named is CYP2D6 (Homo sapiens, UniProt P10635). The data set is described as follows: Inhibition of CYP2D6 in human liver microsomes at 10 uM using dextromethorphan as substrate preincubated for 10 min followed by NADPH addition measured after 10 mins by LC-MS/MS analysis relative to control. It is filed as ADME. The following applies: probe dextromethorphan.
Sequence of CYP2D6 (P10635 whole entry): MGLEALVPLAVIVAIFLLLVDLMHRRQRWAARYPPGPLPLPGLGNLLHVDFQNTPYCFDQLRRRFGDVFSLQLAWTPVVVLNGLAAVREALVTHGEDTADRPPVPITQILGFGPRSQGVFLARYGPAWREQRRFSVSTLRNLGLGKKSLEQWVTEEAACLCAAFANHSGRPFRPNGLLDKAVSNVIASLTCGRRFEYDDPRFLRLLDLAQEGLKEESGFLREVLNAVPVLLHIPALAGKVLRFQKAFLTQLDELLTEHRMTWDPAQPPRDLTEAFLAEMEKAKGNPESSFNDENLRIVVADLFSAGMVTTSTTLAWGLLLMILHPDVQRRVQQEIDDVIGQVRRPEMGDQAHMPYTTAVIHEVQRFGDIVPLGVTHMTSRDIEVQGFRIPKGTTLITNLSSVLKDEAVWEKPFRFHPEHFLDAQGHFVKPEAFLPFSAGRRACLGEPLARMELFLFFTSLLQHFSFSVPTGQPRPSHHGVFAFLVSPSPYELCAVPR
The target in data set [14] is CYP3A4 (Homo sapiens, UniProt P08684). Briefly: Inhibition of CYP3A4 in human liver microsomes at 10 uM using midazolam as substrate preincubated for 10 min followed by NADPH addition measured after 10 mins by LC-MS/MS analysis relative to control. It is filed as ADME. Conditions: probe midazolam.
Sequence of CYP3A4 (P08684 whole entry): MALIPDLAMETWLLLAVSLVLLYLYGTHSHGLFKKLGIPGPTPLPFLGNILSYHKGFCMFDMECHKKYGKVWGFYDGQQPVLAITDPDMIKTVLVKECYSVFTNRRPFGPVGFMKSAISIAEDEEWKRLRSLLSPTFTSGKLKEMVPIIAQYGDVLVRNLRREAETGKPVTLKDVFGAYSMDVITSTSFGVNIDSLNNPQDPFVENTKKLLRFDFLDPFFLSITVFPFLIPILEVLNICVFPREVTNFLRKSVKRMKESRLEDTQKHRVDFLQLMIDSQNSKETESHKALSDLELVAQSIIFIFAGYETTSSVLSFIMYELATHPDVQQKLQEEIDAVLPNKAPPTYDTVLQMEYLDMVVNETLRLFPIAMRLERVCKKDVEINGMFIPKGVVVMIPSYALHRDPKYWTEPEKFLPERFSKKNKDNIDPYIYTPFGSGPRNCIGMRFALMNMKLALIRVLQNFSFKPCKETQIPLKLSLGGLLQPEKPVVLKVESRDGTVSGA
Data set [15] concerns MDA-MB-231. Briefly: Antiproliferative activity against human MDA-MB-231 cells at 400 nM after 24 to 48 hrs by MTT assay. It is filed as functional, cell-based. In a few lines: as §1
A short description of data set [16]: Antiproliferative activity against HOSEC at 400 nM after 24 to 48 hrs by MTT assay. The following applies: human, 0.4 µM. In a few lines: as §1

The structures appear in SMILES notation. pIC50: −log10 of the molar value. The source made the active and inactive calls. The calls are words filed in the database; no cut-off is given here.

Data on 24 compounds can be found in ChEMBL document CHEMBL4196046, “Design, synthesis, and structure-activity-relationship of a novel series of CXCR4 antagonists” (Eur J Med Chem, 2018).

T1 sequence (P61073 whole entry): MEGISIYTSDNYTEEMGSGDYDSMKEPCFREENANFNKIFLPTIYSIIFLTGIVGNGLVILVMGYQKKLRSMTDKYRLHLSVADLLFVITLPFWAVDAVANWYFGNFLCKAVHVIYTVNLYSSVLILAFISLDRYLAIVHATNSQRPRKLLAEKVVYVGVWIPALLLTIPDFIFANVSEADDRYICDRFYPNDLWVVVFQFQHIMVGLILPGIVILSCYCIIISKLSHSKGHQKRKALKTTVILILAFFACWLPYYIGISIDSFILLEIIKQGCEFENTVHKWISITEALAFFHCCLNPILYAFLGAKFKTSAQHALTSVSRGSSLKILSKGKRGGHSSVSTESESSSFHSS

The pIC50 is the negative decadic logarithm of the IC50, by convention in mol/L. In data set [1], `CN1CCN(c2ccnc(CN(C)C3CCCc4cccnc43)c2)CC1` (stereo unspecified) had a pIC50 of 6.70.
Take `CN1CCN(c2cc(CN(C)[C@@H]3CCCc4cccnc43)ncn2)CC1`: the pIC50 is 5.89 in data set [1] and 7.17 in data set [2].
For the compound `CN1CCCN(c2cc(CN(C)C3CCCc4cccnc43)ncn2)CC1` (stereo unspecified), the pIC50 in data set [1] was 6.77.
With `CN(Cc1cc(N2CCN(C(=O)OC(C)(C)C)CC2)ncn1)C1CCCc2cccnc21` (stereo unspecified), the pIC50 in [1] was < 5.00.
Take `CN1CCN(c2nccc(CN(C)C3CCCc4cccnc43)n2)CC1` (stereo unspecified): the pIC50 in data set [1] is < 5.00.
On the same count and under the same terms, as for `CN1CCN(c2ccnc(CN(C)C3CCCc4cccnc43)n2)CC1` (stereo unspecified), the figure is 6.74.
The efflux ratio is a quotient of directional permeabilities that is used to spot active efflux. As a reminder, the half-life is the time in which the quantity being followed falls by half. What is called Papp A→B is how fast a substance crosses the layer from the apical side. In the case of `CN1CCN(c2cc(CN(C)[C@H]3CCCc4cccnc43)ncn2)CC1`, the efflux ratio at 2 µM in data set [3] was 1.5. Further, the pIC50 in [4] was < 4.52; in data set [1] it was 7.06; in data set [2] it was 9.14. The half-life at 1 µM in data set [5] was 1.4 min; in data set [6], 7.7 min. Also, the CLint scaled at 1 µM was 226 mL/min/kg in [7] and 3860 mL/min/kg in data set [8]. Besides, the Papp A→B at 2 µM in data set [9] was found to be 15 ×10⁻⁶ cm/s.
Compound `CN(Cc1cc(N2CCN(CC3CC3)CC2)ncn1)C1CCCc2cccnc21` (stereo unspecified) gave a pIC50 in data set [1] of 5.98.
In [1], `CCN1CCN(c2cc(CN(C)C3CCCc4cccnc43)ncn2)CC1` (stereo unspecified) had a pIC50 of 6.49.
The same measure, in the same setting: for `CN1CCN(c2cc(CN(CCCCNC(=O)OC(C)(C)C)C3CCCc4cccnc43)ncn2)CC1` (stereo unspecified) the value was 7.74; for `CN(C)C1CCN(c2cc(CN(C)C3CCCc4cccnc43)ncn2)C1` (stereo unspecified), 6.82.
As for `CN(Cc1ccncn1)C1CCCc2cccnc21` (stereo unspecified), the pIC50 in data set [1] was < 5.00.
As usually defined, the inhibition is the percentage by which the read-out fell short of the control. `c1cc(CN2CCCNCCNCCCNCC2)ccc1CN1CCCNCCNCCCNCC1`: the inhibition entry in data set [10] was “Active”.
Regarding `CN1CCN(c2cc(CN(C)C3CCCc4cccnc43)ncn2)CC1.Cl` (stereo unspecified), the outcome in data set [11] and in data set [15] was inactive. For the same compound, the Ratio IC50 in data set [12] was 8. For the same compound, the inhibition at 10 min, 10 µM in [13] turned out to be 3%; in data set [14], 9%. Besides, the results for the pIC50 in data set [1] and in data set [2] were 7.27 and 8.64, respectively. Besides, in [16], the Activity entry is listed as “Non-Toxic”. Further, in data set [10], the inhibition entry is “Active”.
For the compound `CN1CCN(c2cc(CN(CCCCN)C3CCCc4cccnc43)ncn2)CC1` (stereo unspecified), in data set [1], the pIC50 was 7.74.
The same measure, in the same setting: for `CN(Cc1cc(NCCN2CCOCC2)ncn1)C1CCCc2cccnc21` (stereo unspecified) the value was 6.19; for `CN(C)CCN(C)c1cc(CN(C)C2CCCc3cccnc32)ncn1` (stereo unspecified), 5.99; for `CN1CCN(c2cc(CN(C)C3CCCc4cccnc43)ccn2)CC1` (stereo unspecified), < 5.00.
Consider `CN(C)C1CCN(c2cc(CN(C)C3CCCc4cccnc43)ncn2)CC1` (stereo unspecified), for which the pIC50 in data set [1] is 6.20.
Regarding `CN(Cc1cc(N2CCN(CCO)CC2)ncn1)C1CCCc2cccnc21` (stereo unspecified), the pIC50 in data set [1] is 6.54.
In the case of `CN1CCN(c2cccc(CN(C)C3CCCc4cccnc43)n2)CC1` (stereo unspecified), the pIC50 in data set [1] is < 5.00.
As for `CN(Cc1cc(N2CCNCC2)ncn1)C1CCCc2cccnc21` (stereo unspecified), the pIC50 in data set [1] was 5.59.
Take `CC(C)N1CCN(c2cc(CN(C)C3CCCc4cccnc43)ncn2)CC1` (stereo unspecified): the pIC50 in [1] was 6.68.
Turning to `CN(C)c1cc(CN(C)C2CCCc3cccnc32)ncn1` (stereo unspecified), in data set [1], the pIC50 is < 5.00.
